The test system of one assay is A549. Description: Cytotoxicity against human A549 cells assessed as reduction in cell viability after 72 hrs by MTS assay. The format is functional, cell-based. Conditions: A549, 72 h. In a few lines:
(§1)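 MTS (CellTiter 96 AQueous One) proliferation read after 72 h of exposure across a concentration range. IC50 is the concentration giving 50% proliferation inhibition. Triplicate determinations in three independent experiments, mean ± SD.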

The subject of assay [1] is MCF7. Description: Cytotoxicity against human MCF7 cells assessed as reduction in cell viability after 72 hrs by MTS assay. It is filed as functional, cell-based. Conditions: MCF7, 72 h. In short, it runs like this:
(§2)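 Cells kept in DMEM with 10% FBS at 37 °C, 5% CO2. Proliferation read by MTS (CellTiter 96 AQueous One) 72 h after exposure across a concentration range. IC50 is the concentration giving 50% proliferation inhibition. Triplicate wells, three independent experiments, mean ± SD.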

The subject of another assay is HT-29. Description: Cytotoxicity against human HT-29 cells assessed as reduction in cell viability after 72 hrs by MTS assay. It is filed as functional, cell-based. Conditions: HT-29, 72 h. In a few lines:
as §1

Assay [2] relates to MCF7. Description: Cytotoxicity against human MCF7 cells assessed as reduction in cell viability at 20 uM after 72 hrs by MTS assay relative to control. The format is functional. In a few lines:
(§3)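 Cells grown in DMEM with 10% FBS at 37 °C, 5% CO2, exposed to 20 μM for 72 h. Proliferation read by MTS and inhibition expressed relative to vehicle. ≥50% inhibition counted as active. Triplicate wells, three independent experiments.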

The subject of a further assay is MCF-10A. Description: Cytotoxicity against human MCF10A cells assessed as reduction in cell viability after 72 hrs by MTS assay. The format is cell-based. In a few lines: as §1
The test system of assay [3] is HCT-116. Put plainly: Cytotoxicity against human HCT116 cells assessed as reduction in cell viability after 72 hrs by MTS assay. It is filed as functional, cell-based. The note with it: HCT-116, 72 h. In a few lines: as §2
The subject of assay [4] is HCT-116. Description: Cytotoxicity against human HCT116 cells assessed as reduction in cell viability at 20 uM after 72 hrs by MTS assay relative to control. It is filed as functional. In a few lines:
as §3

A further assay deals with HeLa. Description: Cytotoxicity against human HeLa cells assessed as reduction in cell viability after 72 hrs by MTS assay. The format is functional, cell-based. In a few lines: as §1
In another assay the test system is MDA-MB-231. Put plainly: Cytotoxicity against human MDA-MB-231 cells assessed as reduction in cell viability after 72 hrs by MTS assay. The format is functional, cell-based. Conditions: MDA-MB-231, 72 h. In short, it runs like this:
as §1

As to `COc1ccc(C(=O)/C=C/c2nc3ccccc3c(=O)[nH]2)c(OC)c1`, the IC50 worked out at 15.5 µM in the assay with A549; 4.49 µM in the assay with MCF7 [1]; 8.77 µM with HT-29; 9.14 µM with MCF-10A; 4.08 µM in the assay on HCT-116 [3]; 12.7 µM in the assay on HeLa. Besides, in the assay with MDA-MB-231, the IC50 is 14.3 µM. Moreover, the Activity result in the assay on MCF7 [2] and in the assay with HCT-116 [4] was “>=50%” throughout.
For the compound `Cc1ccc(C(=O)/C=C/c2nc3ccccc3c(=O)[nH]2)c(C)c1`, the IC50 was 13.3 µM with A549; 4.5 µM in the assay on MCF7 [1]; 12.5 µM with HT-29; 5.47 µM with MCF-10A; 4.77 µM with HCT-116 [3]; 9.55 µM in the assay with HeLa. The half-inhibitory concentration (IC50) in the assay on MDA-MB-231 came out at 15.3 µM. Also, the Activity result in the assay on MCF7 [2] and with HCT-116 [4] was “>=50%” in each case.

Source of the values: ChEMBL document CHEMBL4325909, “Synthesis and evaluation of chalcone analogues containing a 4-oxoquinazolin-2-yl group as potential anti-tumor agents” (Eur J Med Chem, 2019).
